In ChEMBL document CHEMBL1126246, “Ester and amide derivatives of E64c as inhibitors of platelet calpains” (J Med Chem, 1992) one finds I50 and IC50 data, which are given here for 13 molecules.

Test [1] deals with T1, Calpain-1 catalytic subunit (Homo sapiens, UniProt P07384).
T1 sequence (P07384 whole entry): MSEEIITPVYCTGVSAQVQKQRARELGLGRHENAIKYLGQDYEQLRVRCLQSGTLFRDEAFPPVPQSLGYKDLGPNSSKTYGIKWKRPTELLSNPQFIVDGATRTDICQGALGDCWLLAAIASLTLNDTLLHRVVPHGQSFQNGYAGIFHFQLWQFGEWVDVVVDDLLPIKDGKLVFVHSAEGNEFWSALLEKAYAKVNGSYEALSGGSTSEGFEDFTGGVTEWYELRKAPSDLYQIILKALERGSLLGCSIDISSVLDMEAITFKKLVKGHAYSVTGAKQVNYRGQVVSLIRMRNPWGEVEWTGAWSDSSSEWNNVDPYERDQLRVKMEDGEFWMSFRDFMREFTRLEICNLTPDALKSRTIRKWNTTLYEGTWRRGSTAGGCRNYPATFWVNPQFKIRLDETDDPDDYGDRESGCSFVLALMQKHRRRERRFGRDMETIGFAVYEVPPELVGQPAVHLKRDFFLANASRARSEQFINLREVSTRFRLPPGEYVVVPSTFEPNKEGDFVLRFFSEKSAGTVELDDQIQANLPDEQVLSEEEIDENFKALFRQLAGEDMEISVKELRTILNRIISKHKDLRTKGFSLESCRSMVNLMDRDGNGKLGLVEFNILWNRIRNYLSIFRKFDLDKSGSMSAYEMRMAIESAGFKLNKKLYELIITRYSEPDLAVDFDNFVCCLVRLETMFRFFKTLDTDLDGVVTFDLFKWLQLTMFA
In words: The calpain inhibitory activity(I 50) was measured as ability to enter the platelet and inhibit calpain in the intact cells(assay 3); (+)indicates substantial inhibition by 5-44 uM. The test is classed as cell-based. The gist of the method: (§1)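 Washed human platelets (6 × 10⁸/mL, Hank's buffer) were preincubated with compound in DMSO at 30 °C for 15 min. Final concentrations were 0.8, 5.5, 44 or 440 μM. A23187 plus CaCl₂ was added for 10 min at room temperature. Samples were boiled in SDS sample buffer with leupeptin, run on 8% SDS-PAGE and stained with Coomassie. Loss of actin-binding protein and talin was scored.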

The target in test [2] is T1, Calpain-1 catalytic subunit. As to the kind of experiment: The ability of compound to inhibit calpain in a preparation of lysed platelets was measured with a caseinolytic assay(assay 1). The following applies: read-out: I50. In outline: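 Washed human platelets (6 × 10⁸/mL) in Hank's solution were preincubated with inhibitor at 30 °C for 3 min. CaCl₂, Triton X-100 and [³H]casein were then added and incubated 20 min at 30 °C. The reaction was stopped with TCA, and TCA-soluble radioactivity was counted. I50 was estimated from fractional inhibition at five inhibitor concentrations.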

The target is the same in test [3]. As to the kind of experiment: The calpain inhibitory activity(I 50) was measured as ability to enter the platelet to inhibit calpain after cell lysis(assay 2). The settings on record: read-out: I50. The gist of the method:
(§2)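 Washed human platelets (7 × 10⁸/mL, Hank's) were exposed to inhibitor for 15 min at 30 °C. Cells were diluted in Tyrode-HEPES pH 7.4, pelleted twice to remove free drug, resuspended in Hank's and equilibrated 3 min. They were then lysed with Triton X-100 plus CaCl₂ and [³H]casein for 20 min at 30 °C. TCA-soluble counts were measured. I50 came from a five-concentration line.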

Test [4] has the same target. As to the kind of experiment: The ability of compound to inhibit calpain in a preparation of lysed platelets was measured with a caseinolytic assay(assay 1); (+) indicates the compound was inhibitory, but I50 was not determined.
The target is the same in test [5]. As to the kind of experiment: The calpain inhibitory activity(I 50) was measured as ability to enter the platelet and inhibit calpain in the intact cells(assay 3); (-)indicates little inhibition by 444 uM. Format: cell-based. In outline: as §1
The target is the same in test [6]. As to the kind of experiment: The calpain inhibitory activity(I 50) was measured as ability to enter the platelet to inhibit calpain after cell lysis(assay 2); (-)indicates little inhibition by 444 uM. In outline:
as §2

As for `CC(C)CCNC(=O)[C@H](CC(C)C)NC(=O)[C@H]1O[C@@H]1C(=O)OCCF`, the I50 result in test [1] is given as “substantial inhibition by 5-44 uM”. Also, the IC50 in test [2] was found to be 500 nM; in test [3] it was 3000 nM.

Regarding `CCOC(=O)[C@H]1O[C@@H]1C(=O)N[C@@H](CC(C)C)C(=O)NCCC(C)C` [ALOXISTATIN], the I50 entry in test [1] is given as “substantial inhibition by 5-44 uM”. Further, the IC50 in test [2] and in test [3] was 4000 nM in each case.

For the molecule `CC(C)CCNC(=O)[C@H](CC(C)C)NC(=O)[C@H]1O[C@@H]1C(=O)OCCBr`, the I50 entry in test [1] is on record as “substantial inhibition by 5-44 uM”. Also, the IC50 in test [2] was 1000 nM; in test [3], 2000 nM.

On to `CC(C)CCNC(=O)[C@H](CC(C)C)NC(=O)[C@H]1O[C@@H]1C(=O)OCC(F)(F)F`, for which the I50 entry in test [1] and in test [4] was “substantial inhibition by 5-44 uM” throughout. In addition, the IC50 in test [3] is 2000 nM.

Consider `CCCCC(COC(=O)[C@H]1O[C@@H]1C(=O)N[C@@H](CC(C)C)C(=O)NCCC(C)C)NC(=O)[C@H](CC(C)C)NC(=O)OCc1ccccc1` (stereo partly drawn), for which, in test [5], the I50 result is “Little inhibition”. Besides, the IC50 in test [2] worked out at 100000 nM.

With `CC(C)CCNC(=O)[C@H](CC(C)C)NC(=O)[C@H]1O[C@@H]1C(=O)Oc1ccc2[nH]cc(CCNC(=O)OC(C)(C)C)c2c1`, the I50 entry in test [1] is given as “substantial inhibition by 5-44 uM”. Also, the IC50 in test [2] and in test [3] was 2000 nM in each case.

As for `CC(C)CCNC(=O)[C@H](CC(C)C)NC(=O)[C@H]1O[C@@H]1C(=O)OCC(Cl)(Cl)Cl`, the I50 result in test [1] is reported as “substantial inhibition by 5-44 uM”. Moreover, the IC50 in test [2] came to 700 nM; in test [3], 1000 nM.

Take `CC(C)CCNC(=O)[C@H](CC(C)C)NC(=O)[C@H]1O[C@@H]1C(=O)OCCCl`: the I50 result in test [1] is “substantial inhibition by 5-44 uM”. In addition, the IC50 in test [2] was 2000 nM; in test [3], 300 nM.

In the case of `CC(C)CCNC(=O)[C@H](CC(C)C)NC(=O)[C@H]1O[C@@H]1C(=O)OCc1ccccc1Cl`, the I50 entry in test [1] and in test [4] was “substantial inhibition by 5-44 uM” each time. The IC50 in test [3] turned out to be 2000 nM.

For `CC(C)CCNC(=O)[C@H](CC(C)C)NC(=O)[C@H]1O[C@@H]1C(=O)OCC(Br)(Br)Br`, the I50 entry in test [1] and in test [4] was “substantial inhibition by 5-44 uM” in each case. For the same molecule, in test [3], the IC50 came out at 5000 nM.

Consider `CC(C)CCNC(=O)[C@H](CC(C)C)NC(=O)[C@H]1O[C@@H]1C(=O)O` [E-64C], for which the I50 entry in test [6] and in test [5] was “Little inhibition” in each case. Also, the IC50 in test [2] is 40 nM.

With `CC(C)CCNC(=O)[C@H](CC(C)C)NC(=O)[C@H]1O[C@@H]1C(=O)OCCI`, the I50 entry in test [1] and in test [4] was “substantial inhibition by 5-44 uM” throughout. Also, in test [3], the IC50 is 6000 nM.

`CC(C)CCNC(=O)[C@H](CC(C)C)NC(=O)[C@H]1O[C@@H]1C(=O)NCCc1c[nH]c2ccc(O)cc12`: in test [5], the I50 entry is listed as “Little inhibition”. The IC50 amounted to 6000 nM in test [2] and 4000 nM in test [3].
